The campaign covered roughly 330,000 compounds. About 2,000 (0.61%) were called active. Many of the other results were omitted from the sample, so actives are more common in it than they were. A number with no mark means an inactive call.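 Rule for the calls: active = inhibition above that plate's mean sample inhibition plus 3 SD (cut at about 26% in these data); inactive = the rest.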
Test: nonselective Gq signaling inhibition in CHO cells – cell-based, fluorescence, Fluo-8 calcium dye, counter-screen for OX1R antagonist project, primary screen (AID 463079);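 note: 0% = ATP-challenged DMSO wells and 100% = DMSO wells without ATP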
Conditions: parental CHO-K1, ATP-induced calcium, Fluo-8 fluorescence; at 5.6 µM; active compounds read high
Outline: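 Assay system: untransfected parental CHO cell line. Also added: ATP agonist challenge. Dosing: one dose, 5.6 µM nominal. Measured by: Fluo-8 fluorescence. Read-out: % inhibition. Benchmarks: ATP wells versus no-ATP DMSO wells. Repeats: no replicates.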

Row | Compound | inhibition
1 | CC(=O)c1c(C)[nH]c(C(=O)COc2ccc3c(C)cc(=O)oc3c2)c1C | 1.48%
2 | O=c1cnnc(Nc2ccccc2)[nH]1 | -11.1%
3 | Cc1cccc(-c2nc3c(c(SCC(=O)N4CCOCC4)n2)CCCC3)c1 | -8.39%
4 | COc1ccc(-c2noc(CCC(=O)N3CCN(c4cccc(C)c4)CC3)n2)cc1 | -7.6%
5 | Cc1nc(CNS(=O)(=O)c2ccc(Oc3ccccc3)cc2)cs1 | 44.4% (active)
6 | COc1ccc(NS(=O)(=O)c2ccc(NC(=O)c3ccc(N(C)S(C)(=O)=O)cc3)cc2)cc1 | 31.2% (active)
7 | Cc1ccc(C)c(S(=O)(=O)Nc2cccc(-n3cnnn3)c2)c1 | -1.77%
8 | N#CC1(NC(=O)COC(=O)Cc2n[nH]c(=O)c3ccccc23)CCCCC1 | -1.72%
9 | O=C(O)CC1S/C(=N\N=C/c2ccccc2O)N(c2ccc(O)cc2)C1=O (stereo not given) | -10.7%
10 | CC1C/C(=N/NC(=O)c2cccs2)CC(C)(C)C1 (stereo not given) | 5.84%
11 | COc1cc(C(=O)NCc2nnc(SCC(=O)c3ccc(Cl)cc3)o2)cc(OC)c1OC | -35.5%
12 | O=C(O)CSc1c2c(nc3cc(C(=O)Nc4cccc(C(F)(F)F)c4)ccc13)CCCC2 | -7.81%
13 | Cn1nccc1C(=O)NC1CCCc2c1cnn2-c1ccccc1F (stereo not given) | 48.7% (active)
14 | Cc1ccc(NC(=O)c2ccc(Cl)nc2)cc1S(=O)(=O)N1CCOCC1 | -8.73%
15 | OCC[C@H]1C[C@@H](O)[C@H](O)[C@@]2(OCCc3ccccc32)O1 | -2.14%
16 | Cc1cccc(NC(=O)C2CC(=O)OC23CCCC3)c1 (stereo not given) | -13.3%
17 | COc1cccc(OCc2nnc3n2N=C(c2ccccc2)C(CC(=O)O)S3)c1 (stereo not given) | -2.16%
18 | CCOc1ccc(/C=N/NC(N)=S)cc1 | -2.97%
19 | COc1cc(OC)cc(C(=O)NCC(=O)OCC(=O)NC(C)CCc2ccccc2)c1 (stereo not given) | -9.76%
20 | CCOC(=O)N1CCN(C(=O)C2CCN(c3ncnc4c3sc3cccc(F)c34)CC2)CC1 | 37.1% (active)
21 | Cc1ccc(CN(Cc2cccnc2)C(=S)Nc2cc(Cl)ccc2C)cc1 | 64.7% (active)
22 | Nc1ncnc2c1ncn2[C@@H]1O[C@H](CNS(=O)(=O)c2ccc(-c3ccno3)s2)[C@@H](O)[C@H]1O | -2.72%
23 | CN(C)CCN(Cc1ccccc1)S(=O)(=O)c1csc(C(N)=O)c1 | -12.9%

Row | Compound | inhibition
24 | CN(CC(=O)Nc1cccc(F)c1)CC(=O)Nc1cccc([N+](=O)[O-])c1 | -2.05%
25 | CC(C)(C)c1ccc(CCC2OCC(CN3CCOCC3)O2)cc1 (stereo not given) | -9.27%
26 | O=C1[C@@H](c2ccccc2)[C@@H](c2ccccc2)N1c1cccnc1 | 3.04%
27 | CC(=O)c1c(C)[nH]c(C(=O)OCC(=O)Nc2sc3c(c2C#N)CCCC3)c1C | 33.6% (active)
28 | CN(C)c1ccc(C(CC(=O)O)C(=O)O)cc1 (stereo not given) | 26.3% (active)
29 | O=C(C1CC(=O)N(c2ccc(F)cc2)C1)N1CCN(c2ccccc2)CC1 (stereo not given) | -3.64%
30 | O=C(N/C(=C\c1ccc(O)cc1)C(=O)N1CCCCC1)c1ccccc1 | -2.82%
31 | Cc1ccc(N(CC(=O)Nc2cc(C)cc(C)c2)S(=O)(=O)c2cccc3nonc23)cc1 | -11.6%
32 | O=C(NC(=S)NC1CCSC1=O)c1ccccc1F (stereo not given) | -7.55%
33 | CC(=O)Nc1ccccc1Sc1ccc2c3c(cccc13)C(=O)N(c1ccc(C)cc1)C2=O | -4.4%
34 | CC[C@]1(O)C[C@@H]2CN(CCc3c([nH]c4ccccc34)[C@@](C(=O)OC)(c3cc4c(cc3OC)N(C)[C@H]3[C@@](O)(C(=O)OC)[C@H](OC(C)=O)[C@]5(CC)C=CCN6CC[C@]43[C@@H]65)C2)C1 | -20.6%
35 | Cn1nccc1C(=O)NC1CCCc2c1cnn2-c1ccc(F)cc1F (stereo not given) | 45.4% (active)
36 | CC(C)(C)n1cnnc1Sc1ccc([N+](=O)[O-])cn1 | -10.8%
37 | COc1cccc(CNC(C)C(=O)Nc2ccc(S(=O)(=O)N3CCCC3)cc2)c1 (stereo not given) | -9.95%
38 | CCCCn1c(SCC(=O)N2CCCC2=O)nc2cc(S(N)(=O)=O)ccc21 | -0.51%
39 | CC(C)(C)CN1C(=O)C(=O)NC[C@H]1Cc1cccc2ccccc12 | -9.71%
40 | CC(C)CNC(=O)c1cc(-c2ccc(Br)cc2)on1 | -10.3%
41 | Cc1cc(N=Nc2ccc3ccccc3c2)ccc1O | 14.3%
42 | CCC(C(=O)Nc1ccc2c(c1)OCCO2)c1ccccc1 (stereo not given) | -14.5%
43 | CCOC(=O)c1sc(NC(=O)CSc2nc(C)cc(C(F)(F)F)n2)c(C#N)c1C | 4.56%
44 | O=C(Nc1ccc(S(=O)(=O)Nc2ncccn2)cc1)C12CC3CC(CC(C3)C1)C2 | -8.7%
45 | CCc1ccccc1N1C(=O)C2C3CC(=O)C(c4ccccc43)C2C1=O (stereo not given) | 29.8% (active)
46 | CC1(C)C2CCC1(C)C(OC(=O)CCn1ccnc1)C2 (stereo not given) | -13.9%

Row | Compound | inhibition
47 | Cc1ccc(CN(Cc2cccnc2)C(=S)Nc2cccc(Cl)c2C)cc1 | -2.11%
48 | CC(=O)N1CCCc2cc(S(=O)(=O)N3CCCC(C(=O)N4CCN(c5cccc(Cl)c5)CC4)C3)ccc21 (stereo not given) | 66.2% (active)
49 | Cc1ccc(-c2cccc([C@H]3[C@@H]4C=CC[C@@H](C)[C@@H]4C(=O)N3Cc3ccccc3)c2)cc1 | -46.9%
50 | O=C(O)/C=C/c1ccc(OCCCF)cc1 | -5.89%
51 | CCc1cccc(NC(=S)N(CCN(C)C)C2CCN(C(C)C)CC2)c1 | 1.41%
52 | Cc1ccccc1OCC(=O)Nc1ccc2c(c1)ncn2C | 17.8%
53 | O=C(N/C(=C\c1ccc(F)cc1)C(=O)N1CCCCCC1)c1ccccc1 | -14%
54 | CCOC(=O)Cn1c(=O)oc2cc(S(=O)(=O)N(C)Cc3ccco3)ccc21 | 4.07%
55 | CCC(C)(C)NC(=O)C1c2ccccc2Oc2ccccc21 | 41.2% (active)
56 | Cc1ccc(S(=O)(=O)NCc2csc(C)n2)c(C)c1 | -13.8%
57 | CC(c1ccccn1)N(C)C(=O)c1ccc2nc(Cc3cccc(Cl)c3)oc2c1 (stereo not given) | -18.4%
58 | CCCCn1c(SCC(=O)N2CCC(C(=O)OCC)CC2)nc2cc(S(N)(=O)=O)ccc21 | -21.9%
59 | O=C(O)CN(Cc1ccco1)S(=O)(=O)c1ccccc1 | -6.05%
60 | CCOC(=O)C1=C(C)N(C[C@@H]2CC[C@@H](Cc3ccc(-c4ccccc4)cc3)O2)C(=O)NC1c1ccc([N+](=O)[O-])cc1 (stereo not given in full) | -13.7%
61 | COc1ccc(S(=O)(=O)NCCCCOc2ccc(Cl)cc2)cc1 | 62.1% (active)
62 | O=C(O)c1ccc2c3c(cccc13)C(=O)N(OS(=O)(=O)c1ccccc1)C2=O | -10.1%
63 | CC(C)CNC(=O)C(=O)Nc1ccc(N(C)C)cc1 | -6.25%
64 | CCN(CC)C(=O)[C@H]1C[C@H](CC(=O)NCC23CC4CC(CC(C4)C2)C3)C(=O)N2CCc3c([nH]c4cc(CCC(=O)N(C)C)ccc34)[C@]12C | -25.6%
65 | COc1ccc(N2CCC(CNC(=S)Nc3c(C)cccc3C)C2)cc1 (stereo not given) | -5.49%
66 | COc1cc(C(=O)N2C(=O)c3cccc(N)c3C2=O)cc(OC)c1OC | -9.7%
67 | N#Cc1ccc(C(=O)Nc2nc(-c3cccs3)c(C(=O)C(F)(F)F)s2)cc1 | 25.4% (active)
68 | CC(C)(C)c1ccc(/C=C/C(=O)Nc2ncccn2)cc1 | -20.1%
69 | Cc1ccc(S(=O)(=O)Nc2ccc(F)c(S(=O)(=O)N3CCOCC3)c2)cc1 | -18.4%

Row | Compound | inhibition
70 | O=C(O)CCN1C(=O)CC2(CCCCC2)C1=O | 6.17%
71 | COc1ccc(Cl)cc1-n1c(C)cc(C(=O)OCC(=O)N2CC(=O)Nc3ccccc32)c1C | -26.4%
72 | O=C(Nc1ccc(C2CC2(Cl)Cl)cc1)c1cccc([N+](=O)[O-])c1 (stereo not given) | 46.7% (active)
73 | CCC(=O)Nc1ccc(-c2ccc(N3CCCCC3)nn2)cc1 | -16%
74 | Cc1cccc(NC(=O)c2cccnc2Cl)n1 | 1.32%
75 | CCOCc1nnc(NC(=O)CCS(=O)(=O)Cc2ccccc2)s1 | 3.73%
76 | CN(C)S(=O)(=O)N1CCN(c2ccc([N+](=O)[O-])cc2)CC1 | 29% (active)
77 | CC(=O)Nc1ccc(N2C(=O)C3C4CC(=O)C(c5ccccc54)C3C2=O)cc1 (stereo not given) | 9.03%
78 | CC1CC(C)CN(C(=O)COC(=O)c2ccc3ncsc3c2)C1 (stereo not given) | -8.36%
79 | Cc1ccc(NC(=O)c2sccc2C)cc1[N+](=O)[O-] | -13%
80 | COc1cccc(CC(=O)Nc2nc(-c3ccc(OC)c(OC)c3)cs2)c1 | 50.6% (active)
81 | Cc1cccn2c(=O)c(/C=C(\C#N)C(N)=O)c(N3CCCCCC3)nc12 | -34.3%
82 | CCCOC(=O)c1[nH]c2c(c1C)C(=O)CC(c1cc(OC)c(OC)c(OC)c1)C2 (stereo not given) | 33.7% (active)
83 | CC(C)=CCN1CCN(CCCc2ccccc2)CC1CCO (stereo not given) | -8.88%
84 | COc1ccc(S(=O)(=O)NCCCc2ccccc2)cc1 | 9.88%
85 | CCn1c(CSCc2c(Cl)cccc2Cl)n[nH]c1=S | 4.32%
86 | Cc1ccc(S(=O)(=O)N2CCN(c3ncnc4ccccc34)CC2)cc1 | 0.84%
87 | CCOC(=O)Cn1c(-c2cccnc2Cl)nc2ccccc21 | 6.66%
88 | Cc1cc(C)c(-c2c(O)c3ccccc3n(C)c2=O)c(C)c1 | -6.96%
89 | CCOc1ccc(NS(=O)(=O)c2ccc(C)c(C(N)=O)c2)cc1 | -5.42%
90 | C/C(=N/OC(=O)c1cccc(C(F)(F)F)c1)c1cnccn1 | -5.36%

From PubChem BioAssay AID463079 (The Scripps Research Institute Molecular Screening Center, 2010)
